CaV13 FRET inh = Disruptors of the CACNA1D IQ motif to Ca2+-dependent inactivation inhibitor domain association, primary screening, Förster resonance energy transfer in intact living …; HEK cells, CFP/YFP FRET ICDI-IQ, plate reader, 10 min; percent FRET-ratio fall versus neutral wells; inhibition, % at 12.3 µM; 0.098% of 340,000 active; AID 743397;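 active means mean replicate inhibition of at least 30% and at least 1% of replicates passing that level; inconclusive means only one of the two criteria is met; inactive means neither criterion is met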
DENV2 CPE rescue = inhibitors of DENV2 cytopathic effect, primary screen, cell-based, plate reader, single concentration; CPE inhibition, % at 9.99 µM; 1.7% of 350,000 active; DENV2-infected cells, cytopathic effect rescue; AID 651640, 2012; in the data active means CPE inhibition above about 20%, passing the limit was not always enough; inconclusive means no clear call, values can overlap the other calls; tested in BHK-21 cells
S100A4 inh HTS = inhibitors of S100A4-myosin IIA peptide binding, primary screen, biochemical, fluorescence polarization, TAMRA-MyoIIA peptide | Protein S100-A4 (Homo sapiens), P26447 | 0.14% of 360,000 active | inhibition, % at 10.7 µM | AID 652163, 2013;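 active means mean inhibition of at least 70% across replicates, with every replicate also reaching that level; inconclusive means mean inhibition reaches 70% but some replicates fall short; inactive means mean inhibition below 70%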
Target sequence (P26447 whole entry, looked up): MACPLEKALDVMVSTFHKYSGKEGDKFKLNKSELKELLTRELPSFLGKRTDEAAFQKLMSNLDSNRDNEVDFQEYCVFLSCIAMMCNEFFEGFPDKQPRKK
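Compound dosing: one dose per compound; test system: human S100A4 monomer with TAMRA-labelled myosin IIA peptide; probe or stimulus: TAMRA-labelled myosin IIA heavy-chain peptide probe, 5 nM; medium: HEPES buffer with Ca2+, pH 7.2; schedule: 5 min incubation before reading; benchmarks: neutral control DMSO, positive control TFP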
AF4-AF9 inh = inhibitors of AF4 peptide binding to AF9, primary screen, biochemical, AlphaScreen, biotin-AF4 peptide, FLAG-AF9, single point | inhibition, % at 10 µM | 0.47% of 350,000 active | AID 651704, 2012;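 active means every replicate reaching a set inhibition limit, whatever the replicate mean, cut at about 25% in these data; inconclusive means mean inhibition reaches that limit but some replicates miss it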
Target sequence (P42568 whole entry, looked up): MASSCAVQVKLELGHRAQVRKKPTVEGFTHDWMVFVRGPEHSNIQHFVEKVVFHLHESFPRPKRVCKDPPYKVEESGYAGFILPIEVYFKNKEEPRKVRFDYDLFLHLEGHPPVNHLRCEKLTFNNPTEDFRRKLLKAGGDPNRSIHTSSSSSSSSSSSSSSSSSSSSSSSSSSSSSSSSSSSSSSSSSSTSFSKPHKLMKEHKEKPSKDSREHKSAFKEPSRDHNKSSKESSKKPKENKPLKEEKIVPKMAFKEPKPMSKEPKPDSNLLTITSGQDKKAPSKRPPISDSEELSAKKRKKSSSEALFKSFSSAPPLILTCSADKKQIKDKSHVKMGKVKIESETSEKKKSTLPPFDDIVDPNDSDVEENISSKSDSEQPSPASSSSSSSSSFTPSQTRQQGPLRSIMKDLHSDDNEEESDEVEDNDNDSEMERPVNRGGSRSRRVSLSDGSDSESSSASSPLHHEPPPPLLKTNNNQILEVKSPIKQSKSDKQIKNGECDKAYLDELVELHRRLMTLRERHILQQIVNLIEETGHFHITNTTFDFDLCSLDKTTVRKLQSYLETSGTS
SIRT5 block = SIRT5 desuccinylase inhibitors, primary screen, biochemical, fluorescence imaging, single point, set 5; NAD-dependent protein deacylase sirtuin-5, mitochondrial (Homo sapiens), Q9NXA8; Purified SirT5, succinyl-peptide AMC, trypsin-coupled fluorescence; inhibition, % at 15 µM; 1.1% of 330,000 active; AID 652115, 2013; in the data active means inhibition above about 15%; inconclusive means no clear call, values can overlap the other calls
Large screens that a line does not name were inactive; ! = repeats disagree. Rows were chosen to be rich in hits. Some 2.7% of all compounds tested hit in one or more screens of this group.

CCc1ccccc1NC(=O)c1cnc2n(c1=O)CCS2	DENV2 CPE rescue 34.8
CCC(=O)Nc1cccc(-c2cc3ccccc3oc2=O)c1	DENV2 CPE rescue 30, SIRT5 block 28
CO[C@H]1CC[C@@H]2CCOc3c(C#N)cccc3C(=O)N(C)C[C@H](C)C(=O)N(C)C[C@@H]1O2	SIRT5 block 20 (no result: CaV13 FRET inh)
O=C(C1CC1)N1CC[C@@H]2[C@H](CO)Nc3ccc(C4=CCCCC4)cc3[C@@H]21	AF4-AF9 inh inconclusive (no result: CaV13 FRET inh)
C[C@@H]1CN([C@@H](C)CO)C(=O)CCCn2cc(nn2)CO[C@@H]1CN(C)C(=O)Nc1ccc(N2CCCCC2)cc1	none (no result: CaV13 FRET inh)
CCCCn1c(N)c(N(CCOC)C(=O)c2cc(-c3ccco3)nc3ccccc23)c(=O)[nH]c1=O	none
C[C@H]1CCCCO[C@H](CN(C)Cc2ccc(C(F)(F)F)cc2)[C@@H](C)CN([C@@H](C)CO)C(=O)c2cc(N(C)C)ccc2O1	AF4-AF9 inh 32.7 (no result: CaV13 FRET inh)
COc1ccc(NC(=O)Nc2cccc3c2O[C@@H](CN(C)S(C)(=O)=O)[C@@H](C)CN([C@H](C)CO)C3=O)cc1	none (no result: CaV13 FRET inh)
CCC(C)n1c(=N)c(C#N)cc2c(=O)n3cccc(C)c3nc21 (configuration not stated)	CaV13 FRET inh active
O=C([C@@H]1[C@@H](CO)[C@@H]2Cn3c(cccc3=O)[C@H]1N2CC1CCCC1)N1CCOCC1	none (no result: CaV13 FRET inh)
CC=Cc1ccc2n(c1=O)C[C@@H]1[C@@H](CO)[C@H](C(=O)NC3CCC3)N(CC)[C@H]21 (mixture of isomers)	none (no result: CaV13 FRET inh, AF4-AF9 inh)
CCCNC(=O)N1CC2(C1)[C@H](c1ccccc1)[C@@H](CO)N2Cc1cccc(F)c1	none (no result: CaV13 FRET inh)
C[C@@H]1CN([C@@H](C)CO)C(=O)c2cc(C#CC3CCCCC3)cnc2O[C@H]1CN(C)Cc1cncnc1	none (no result: CaV13 FRET inh)
O=C(Cc1ccccc1)N[C@@H]1CC[C@@H](CC(=O)N2CCOCC2)O[C@H]1CO	none (no result: CaV13 FRET inh)
COc1cc(CNCCCCO)ccc1OCc1ccccc1F	none
COc1ccc(NC(=S)N2CCN(Cc3ccccc3)CC2)cc1	SIRT5 block 94
C[C@@H]1CN([C@@H](C)CO)C(=O)Cc2cc(NS(=O)(=O)c3ccc(Cl)cc3)ccc2O[C@@H]1CN(C)Cc1ccc(C(=O)Nc2ccccc2N)cc1	none (no result: CaV13 FRET inh)
C/C=C/c1ccc([C@H]2[C@@H](CO)N(C(=O)COC)[C@H]2CNC(=O)C2CC2)cc1	none (no result: CaV13 FRET inh)
O=C(c1cccnc1)N1CC2(C1)[C@@H](c1ccccc1)[C@@H](CO)N2CC1CC1	DENV2 CPE rescue 20 (no result: CaV13 FRET inh)
COCC#Cc1ccc2c(c1)O[C@H](CN(C)Cc1ccncc1)[C@@H](C)CN([C@@H](C)CO)S2(=O)=O	none (no result: CaV13 FRET inh)
Cc1ccccc1NC(=O)C1CCN(S(=O)(=O)c2ccc3c(c2)NC(=O)C(C)S3)CC1 (configuration not stated)	S100A4 inh HTS 111.4
C[C@H]1CN([C@@H](C)CO)S(=O)(=O)c2ccc(C3=CCCC3)cc2O[C@H]1CN(C)Cc1ccccc1	none (no result: CaV13 FRET inh)
O=[N+]([O-])c1ccc2[nH]c(O)c(N=NC3CCS(=O)(=O)C3)c2c1 (configuration not stated)	SIRT5 block 25
COc1cccc(-c2ccc3c(c2)[C@@H]2[C@@H](CCN2S(=O)(=O)c2cn(C)cn2)[C@@H](CO)N3)c1	DENV2 CPE rescue 35 (no result: CaV13 FRET inh)
Cc1ccc(S(=O)(=O)Nc2cccnc2)c(C)c1C	SIRT5 block 15
CO[C@H]1CN(C)C(=O)c2ccc(NC(C)=O)cc2OC[C@H](C)N(C(=O)C2CCC2)C[C@@H]1C	DENV2 CPE rescue 30 (no result: CaV13 FRET inh)
NC(=O)CC(NC(=O)Cc1ccc(Cl)cc1)c1ccc(NCc2ccccc2)c([N+](=O)[O-])c1 (configuration not stated)	DENV2 CPE rescue 28.2 (no result: SIRT5 block)
C[C@@H]1CN([C@@H](C)CO)S(=O)(=O)c2ccc(-c3ccccc3F)cc2O[C@@H]1CN(C)C	none (no result: CaV13 FRET inh)
CCCNC(=O)[C@H]1[C@H](CO)[C@H]2Cn3c(ccc(C4=CCCC4)c3=O)[C@H]2N1Cc1ccccc1	none (no result: CaV13 FRET inh)
CCc1cc2c(nc1CC)CCCN2Cc1ccccc1C(F)(F)F	none (no result: SIRT5 block)
COc1ccccc1NC(=O)N1CCCCN2[C@H](CO)[C@H](c3ccc(-c4cccc(C)c4)cc3)[C@@H]2C1	DENV2 CPE rescue 22 (no result: CaV13 FRET inh)
Cc1c(NS(=O)(=O)c2cccc(C(=O)NCc3ccccc3Cl)c2)c(=O)n(-c2ccccc2)n1C	SIRT5 block 16
CC(=O)N1CC(=O)N2[C@H](C1)[C@@H](c1ccc(-c3ccc(C#N)cc3)cc1)[C@@H]2CO	none (no result: CaV13 FRET inh)
O=C(C[C@H]1C[C@H]2c3cc(NC(=O)Nc4ccccc4)ccc3O[C@H]2[C@H](CO)O1)NCc1ccncc1	DENV2 CPE rescue 62.2 (no result: CaV13 FRET inh)
COCC(=O)N1[C@@H](CO)[C@@H](c2ccccc2)C12CN(C(=O)Nc1ccccc1F)C2	none (no result: CaV13 FRET inh)
CC(C)C#Cc1ccc([C@@H]2[C@@H](CO)N3C(=O)CN(C(=O)c4ccc5c(c4)OCO5)C[C@H]23)cc1	SIRT5 block 19.7 (no result: CaV13 FRET inh)
C[C@H]1C=C(C(=O)N2CCN(Cc3ccc4c(c3)OCO4)CC2)O[C@@H](OCc2ccc(CO)cc2)C1	DENV2 CPE rescue 24!
CCCCN(C(=O)CSc1nnc(-c2ccco2)o1)c1c(N)n(Cc2ccccc2)c(=O)[nH]c1=O	none
CC(C)C[C@@H](COc1ccccc1)N1CCN(Cc2ccccc2)CCC1=O	DENV2 CPE rescue 28 (no result: SIRT5 block)
O=C(NCc1ccccc1)C1CC(=O)N(C2CCCCC2)C1 (configuration not stated)	none
C[C@H]1CCCCO[C@@H](CN(C)Cc2ccc3c(c2)OCO3)[C@@H](C)CN([C@@H](C)CO)C(=O)c2cc(NS(=O)(=O)c3cccs3)ccc2O1	DENV2 CPE rescue 59.1! (no result: CaV13 FRET inh, S100A4 inh HTS, AF4-AF9 inh, SIRT5 block)
CS(=O)(=O)N1[C@H](CO)[C@@H](c2ccc(C#CC3CC3)cc2)[C@@H]1C#N	DENV2 CPE rescue 26.2 (no result: CaV13 FRET inh)
CCO[C@H]1OC(C(=O)O)=C[C@@H](c2ccc(Br)cc2)[C@@H]1CCCO	none (no result: CaV13 FRET inh)
CN1CCc2c(sc(NC(=O)c3cc(Cl)sc3Cl)c2C(N)=O)C1	CaV13 FRET inh active
CO[C@@H]1CN(C)C(=O)c2ccc(NC(=O)C3CCOCC3)cc2OC[C@H](C)N(C(C)=O)C[C@H]1C	none (no result: CaV13 FRET inh, SIRT5 block)
Cc1cccc(N2CCN(C(=O)c3nn(C)c4c3CS(=O)(=O)c3ccccc3-4)CC2)c1C	DENV2 CPE rescue 35.9
CCC(=O)N1CC2(C1)CN(S(=O)(=O)c1ccccc1)[C@@H](CO)c1[nH]c3cc(OC)ccc3c12	none (no result: CaV13 FRET inh, SIRT5 block)
Cc1cccn2c(=O)c(/C=C(\C#N)C(N)=O)c(N3CCN(c4ccccc4)CC3)nc12	none
C/C=C/c1ccc([C@H]2[C@@H](CO)N(C(C)=O)[C@H]2CNC(=O)c2ccccc2)cc1	DENV2 CPE rescue 23.9 (no result: CaV13 FRET inh)
